Converted amounts (≈) assume the structure as drawn.
Tests used:
Type in all cases: functional
Streptococcus equinus = assay: In vitro minimum inhibitory concentration against Streptococcus bovis A5169 using brain-heart infusion agar
Summary of the method: (§1)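 Overnight cultures were grown in BHI broth at 36 °C. Twofold dilutions of a 2000 µg/mL stock were made in BHI agar, giving 200–0.005 µg/mL. Plates received about 10^4 organisms and were incubated for 18 h at 36 °C. MIC was the lowest concentration with no visible growth on the plate.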

Pseudomonas aeruginosa [1] = assay: In vitro minimum inhibitory concentration against Pseudomonas aeruginosa A5007 using brain-heart infusion agar; summary of the method: as §1
Staphylococcus aureus [2] = assay: In vitro minimum inhibitory concentration against Staphylococcus aureus CMX 553 using brain-heart infusion agar; summary of the method: as §1
Staphylococcus aureus [3] = assay: In vitro minimum inhibitory concentration against Staphylococcus aureus A 5177 using brain-heart infusion agar; summary of the method: as §1
Escherichia coli = assay: In vitro minimum inhibitory concentration against Escherichia coli Juhl using brain-heart infusion agar; summary of the method: as §1
Acinetobacter = assay: In vitro minimum inhibitory concentration against Acinetobacter CMX 669 using brain-heart infusion agar; summary of the method: as §1
Enterococcus faecium = assay: In vitro minimum inhibitory concentration against Enterococcus faecium ATCC 8043 using brain-heart infusion agar; summary of the method: as §1
Streptococcus agalactiae = assay: In vitro minimum inhibitory concentration against Streptococcus agalactiae CMX 508 using brain-heart infusion agar; summary of the method: as §1
Klebsiella aerogenes = assay: In vitro minimum inhibitory concentration against Enterobacter aerogenes ATCC 13048 using brain-heart infusion agar; summary of the method: as §1
Pseudomonas aeruginosa [4] = assay: In vitro minimum inhibitory concentration against Pseudomonas aeruginosa K799 / WT using brain-heart infusion agar; summary of the method: as §1
Staphylococcus aureus [5] = assay: In vitro minimum inhibitory concentrationp against Staphylococcus aureus ATCC 6538P using brain-heart infusion agar; summary of the method: as §1
Streptococcus pyogenes = assay: In vitro minimum inhibitory concentration against Streptococcus pyogenes 930 using brain-heart infusion agar; summary of the method: as §1
Klebsiella pneumoniae = assay: In vitro minimum inhibitory concentration against Klebsiella pneumoniae 8045 using brain-heart infusion agar; summary of the method: as §1
[6] = test system: Staphylococcus epidermidis; assay: In vitro minimum inhibitory concentration against Staphylococcus epidermidis 3159 using brain-heart infusion agar; summary of the method: as §1

MIC (Streptococcus equinus): 1.56 µg/mL (≈ 3.74 µM)
MIC (Pseudomonas aeruginosa [1]): 0.78 µg/mL (≈ 1.87 µM)
MIC (Staphylococcus aureus [2]): 0.39 µg/mL (≈ 0.934 µM)
MIC (Staphylococcus aureus [3]): 0.39 µg/mL (≈ 0.934 µM)
MIC (Escherichia coli): 0.1 µg/mL (≈ 0.24 µM)
MIC (Acinetobacter): 0.78 µg/mL (≈ 1.87 µM)
MIC (Enterococcus faecium): 0.78 µg/mL (≈ 1.87 µM)
MIC (Streptococcus agalactiae): 0.78 µg/mL (≈ 1.87 µM)
MIC (Klebsiella aerogenes): 0.39 µg/mL (≈ 0.934 µM)
MIC (Pseudomonas aeruginosa [4]): 0.78 µg/mL (≈ 1.87 µM)
MIC (Staphylococcus aureus [5]): 0.1 µg/mL (≈ 0.24 µM)
MIC (Streptococcus pyogenes): 0.39 µg/mL (≈ 0.934 µM)
MIC (Klebsiella pneumoniae): 0.1 µg/mL (≈ 0.24 µM)
MIC [6]: 0.39 µg/mL (≈ 0.934 µM)
SMILES: NC1CCN(c2cc3c(cc2F)c(=O)c(C(=O)O)cn3-c2ccc(F)cc2F)CC1

Reference: ChEMBL document CHEMBL1125434, “Preparation and in vitro and in vivo evaluation of quinolones with selective activity against gram-positive organisms” (1992)
